# High-throughput results: PubChem, several laboratories
# Rev-erbA mod: modulates human Rev-erb alpha binding to DNA | Rev-erbα–FITC-DNA binding, fluorescence polarization, 90 min | activity, % at 10 µM | 370,000 compounds, 0.79% hits;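 active = activity above about 14%, limit read from the data; passing the limit was not always enough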;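 note: 0% = DMSO wells with 35 nM protein and 100% = DMSO wells with 750 nM protein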
# NR2E3 ag-1: NR2E3 (human) agonism; Q9Y5X4; GST-NR2E3/biotin-RetCOR TR-FRET, 1536-well; inhibition of corepressor binding, % at 4.78 µM; 320,000 compounds, 0.12% hits; AID 2300;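 active = percent inhibition above the cutoff of mean plus 3 SD of all tested compounds, set per screening campaign, cut at about 20% in these data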;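 note: 0% = DMSO wells and 100% = biotin wells as full block of FRET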
#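 System: GST-tagged NR2E3 plus biotinylated RetCOR corepressor; Amount: 1.35 nM GST-tagged NR2E3 final; Dosing: single nominal compound dose of 4.8 µM; Schedule: 5 h incubation at 4 °C; Technique: TR-FRET with europium anti-GST and streptavidin-D2, 340 nm excitation; Controls: biotin wells as high control, 0.6% DMSO wells as low control.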
# NR2E3 ag-2: agonists of human NR2E3 nuclear receptor; inhibition of corepressor binding, % at 3.98 µM; AID 602229; CHO-S Gal4-NCOR/VP16-NR2E3 two-hybrid, luciferase; 360,000 compounds, 0.35% hits;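 active = inhibition above the mean of all tested compounds plus 3 SD, cut at about 70% in these data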;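 note: 0% = DMSO with NR2E3 transfected cells and 100% = cells lacking NR2E3 construct; higher means lower luciferase signal from less NR2E3 corepressor binding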
# PKA-R2B act: PKA-R2B complex activation | P22694+P31323 | PKA-R2B holoenzyme dissociation, Cy5-IP20 fluorescence polarization; R2B truncated from residue 108, S112A mutant; 0% DMSO only, 100% 113 µM cGMP | activation, % at 11.4 µM | 340,000 compounds, 0.079% hits | AID 504700;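 active = activation above a cutoff set at the mean over all compounds plus 3 SD, cut at about 18% in these data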;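 note: higher means more holoenzyme dissociation and a rise in polarization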
# Target sequence (P31323 whole entry, looked up, other chains not shown, the tested form may be a part): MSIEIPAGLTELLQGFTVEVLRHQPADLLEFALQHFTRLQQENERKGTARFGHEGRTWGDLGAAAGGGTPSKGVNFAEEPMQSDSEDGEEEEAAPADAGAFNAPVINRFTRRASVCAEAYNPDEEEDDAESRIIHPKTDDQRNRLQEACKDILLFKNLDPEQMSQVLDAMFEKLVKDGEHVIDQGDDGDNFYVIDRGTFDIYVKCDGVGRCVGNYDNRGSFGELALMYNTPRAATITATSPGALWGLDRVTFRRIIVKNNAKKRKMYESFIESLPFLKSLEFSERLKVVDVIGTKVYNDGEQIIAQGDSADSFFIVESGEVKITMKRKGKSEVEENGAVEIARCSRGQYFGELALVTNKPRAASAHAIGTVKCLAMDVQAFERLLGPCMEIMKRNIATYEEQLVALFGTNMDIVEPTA
# PKA-R1A activ: activators of PKA-R1A complex; P00514+P68181; PKA-R1A dissociation, Cy5-IP20 fluorescence polarization; scaled: DMSO 0%, 113 µM cGMP 100%; activation, % at 11.4 µM; 340,000 compounds, 0.083% hits;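 active = percent activation above the mean of all tested compounds plus 3 SD, cut at about 19% in these data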;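 note: higher means more PKAc released from R1A so a rise in polarization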
# PG9 binder: small molecules binding HIV-1 gp120 antibody PG9; 360,000 compounds, 0.43% hits; inhibition, % at 6.7 µM; AID 624416; TR-FRET gp120-PG9 antibody binding; in the data active = inhibition above about 8.5%
# R1A FP artifact: FP assay interference, PKA-R1A counter-screen; shares compounds with PKA-R1A activ; Cy5-IP20 peptide alone, fluorescence polarization artifact counterscreen; activation, % at 11.4 µM; 280 compounds, 7% hits; AID 504799;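 active = mean activation over triplicate runs exceeds the adjusted cutoff derived for the parent primary screen, cut at about 19% in these data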;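 note: no PKA protein present so any polarization rise reflects compound interference; 0% = tracer peptide mix alone and 100% = mix with added PKA catalytic subunit; higher means stronger polarization artifact and likely false positive in parent screen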
# PKA-R1A confirm: PKA-R1A complex activation, confirmation; shares compounds with PKA-R1A activ; Cy5-IP20 fluorescence polarization, PKA-R1A holoenzyme dissociation; activation, % at 11.4 µM; 280 compounds, 9% hits;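 active = mean activation over replicate wells exceeds the adjusted hit threshold taken from the earlier primary screen, cut at about 20% in these data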;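 note: 0% = holoenzyme mix with DMSO only and 100% = cGMP-activated control wells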
# * = called active by the depositor; x = not tested or not shown. Shown are actives, neighbours in structure and some others; about 1.6% of the full set was active somewhere.
SMILES,Rev-erbA mod,NR2E3 ag-1,NR2E3 ag-2,PKA-R2B act,PKA-R1A activ,PG9 binder,R1A FP artifact,PKA-R1A confirm
O=C(COC(=O)C1COc2ccccc2O1)NC(=O)NC1CCCC1 (configuration not stated),-1,3,-7,-2,20*,0,-2,0
CN(C)CCCCOc1cccc(Br)c1,-1,0,-22,-3,23*,1,6,4
COC(=O)C/C=C/[C@@H](C)[C@H](NC(=O)OCC(Cl)(Cl)Cl)c1ccc(-c2ccccc2)cc1,-4,x,x,x,x,x,x,x
O=C(Nc1nnc(SCc2ccccc2)s1)c1cccc([N+](=O)[O-])c1,-2,-1,3,-13,-2,0,x,x
CC(C)[C@@H](CO)N1Cc2nnn(Cc3ccccc3)c2-c2ccccc2S1(=O)=O,-1,x,x,x,x,x,x,x
CC1=NN(c2ccccc2)C(c2ccco2)C1 (configuration not stated),3,x,-4,-6,20*,0,-1,2
Cc1cnc(NC(=O)Cc2cccs2)s1,-6,1,-9,-3,-4,0,x,x
CCC(C)C(=O)Nc1c2c(nc3c1CCC3)CCCC2 (configuration not stated),4,-1,4,2,8,0,x,x
COc1ccc(OC)c2c1C(=O)c1ccccc1C2=O,-1,-4,x,x,x,-1,x,x
CC(C)[C@H](NC(N)=O)C(=O)Nc1cccc(S(=O)(=O)N2CCOCC2)c1,-3,3,-1,-6,20*,-3,2,-1
CCCCCCCCCCCCCCCCCC(=O)OCC(O)[C@H]1OC[C@H](O)[C@H]1O (some centres not stated),1,x,x,x,x,x,x,x
CC(C)CCN(C)C1CCN(C(=O)Nc2ccc3c(c2)OCO3)CC1,-2,x,x,x,x,x,x,x
Nc1nc2c(ncn2C2C[C@H](O)[C@@H](CO)O2)c(=O)[nH]1 (some centres not stated),11,4,2,-5,5,0,x,x
COc1cc(NC(=O)c2cc(-c3ccco3)on2)cc(OC)c1OC,-2,1,-20,-3,19*,0,3,0
COc1cccc2cc(C(=O)C3=C(O)C(=O)N(CCN4CCOCC4)C3c3ccc(Cl)cc3)oc12 (configuration not stated),3,4,1,2,2,1,x,x
CC(C)C(=O)Nc1c2c(nc3c1CCC3)CCCC2,2,-1,-2,5,24*,1,3,0
N#Cc1cccc(NC(=O)OCCN2C(=O)CCC23CCC(c2ccc(Cl)cc2)CC3)c1 (configuration not stated),6,x,x,x,x,x,x,x
COc1ccc2nc(N3C(=O)CNC3=S)sc2c1,0,0,-121,6,4,-3,x,x
CCCC1=C(C(=O)OCC)C(c2sccc2C)n2ncnc2N1 (configuration not stated),-8,-3,28,5,19*,1,4,4
CCC(C#Cc1ccccc1)N(C)C(N)=NC(=O)/C=C/c1ccccc1 (configuration not stated),-8,x,x,x,x,x,x,x
N#C/C(=C/c1ccco1)C(N)=S,-2,-1,-10,-3,19*,-2,2,3
Nc1cc(N)nc(SCc2cc(=O)oc3cc4c(cc23)CCC4)n1,1,-5,-22,1,20*,0,-3,-1
O=C(NC1=N[C@@]2(C=C3CCCCC3n3c(=O)n(-c4ccccc4)c(=O)n32)[C@H](Cc2ccccc2)N1Cc1ccccc1)c1ccccc1 (some centres not stated),-4,x,x,x,x,x,x,x
O=C(O)C1CCC(N2C(=O)c3cccc([N+](=O)[O-])c3C2=O)CC1 (configuration not stated),-4,0,0,8,19*,0,0,-1
COc1ccc(CNC(=O)CNC(=O)c2c(C)nn(C)c2Cl)cc1,-3,4,-19,0,19*,-1,5,3
SMILES,Rev-erbA mod,NR2E3 ag-1,NR2E3 ag-2,PKA-R2B act,PKA-R1A activ,PG9 binder,R1A FP artifact,PKA-R1A confirm
COCCN(CCOc1cc(C)cc(C)c1)Cc1ccc(Cl)cc1,-1,0,-18,1,20*,-3,-4,-2
O=C1NCCc2c1[nH]c1ccc([N+](=O)[O-])cc21,3,5,-8,9,19*,0,3,5
CCOC(=O)N/N=C/c1ccc(N(CC)CC)cc1O,-1,-6,-68,-14,23*,-8,4,4
Cc1nc(CCNS(=O)(=O)c2cccs2)cs1,4,0,-7,-5,20*,0,6,0
COc1cccc(CNCc2cc(OC)cc(OC)c2)c1,-3,1,-16,6,21*,3,5,4
Cc1cc(F)ccc1S(=O)(=O)Nc1nc2ccccc2nc1Cl,9,13,15,3,-3,2,x,x
O=C(NN=Cc1ccccc1C(F)(F)F)c1cc(-c2ccc(Cl)cc2)n[nH]1,-2,x,x,x,x,x,x,x
CC(=O)c1ccc(N2CCC(C)CC2)c(F)c1,-1,2,2,12,20*,-1,-1,1
Cc1cc2oc(=O)cc(CSc3nc(N)cc(N)n3)c2cc1C(C)C,4,-3,-21,-2,-3,1,x,x
COCCN(C(=O)CSc1nc2nc(C)cc(C)n2n1)c1c(N)n(Cc2ccccc2)c(=O)[nH]c1=O,1,1,-4,-1,20*,-1,5,3
COc1ccc(-c2ccc(SCC(=O)NC3CCCC3)nn2)cc1,-6,x,0,-2,-14,0,x,x
COC(=O)[C@@]1(C(C)C)N=C(c2cc(OC)c(OC)c(OC)c2)[C@]2(O1)C(=O)N(Cc1cn(Cc3ccccc3)nn1)c1ccc(F)cc12,-2,x,x,x,x,x,x,x
CCOC(=O)N1CCC(NC(=O)CCC(=O)N2CCOc3ccc(Cl)cc32)CC1,-1,-3,10,1,21*,0,5,1
CCOc1ccc(C2C(C(=O)c3ccco3)=C(O)C(=O)N2CCCn2ccnc2)cc1 (configuration not stated),-2,x,-25,3,-3,8,x,x
CC(NC(=O)C1CCCC1)C1CC2CCC1C2 (configuration not stated),5,-2,-6,-3,20*,-2,2,0
COc1ccccc1Nc1nc(-c2ccccc2O)nc2ccccc12,11,1,5,-7,-5,-1,x,x
CC1CCCN(CCC(=O)c2ccc(Br)cc2)C1 (configuration not stated),7,-2,-34,-3,19*,1,3,-1
CC(NC(=O)NCCCn1ccnc1)(C(F)(F)F)C(F)(F)F,2,-1,-30,-4,21*,-1,0,2
COc1cc(C2C(C(=O)c3cccs3)=C(O)C(=O)N2c2cc(C)on2)ccc1O (configuration not stated),-5,-2,1,-8,3,0,x,x
